Test results published in ChEMBL document CHEMBL2010661, “Optimization of 2,4-diarylanilines as non-nucleoside HIV-1 reverse transcriptase inhibitors” (Bioorg Med Chem Lett, 2012).
≈ marks a conversion by molar mass, not a printed value.

How the values were obtained:
[1] = test system: Human immunodeficiency virus 1; assay: Antiviral activity against Human immunodeficiency virus 1 NL4-3 infected in human TZM-bl cells assessed as inhibition of viral replication; assay type: functional, organism-based; conditions: Human immunodeficiency virus 1, NL4-3, TZM-bl
[2] = Cytotoxicity against human TZM-bl cells; assay type: cell-based
[3] = Selectivity index, ratio of CC50 for human TZM-bl cells to EC50 for Human immunodeficiency virus 1 NL4-3; assay type: toxicity, cell-based; conditions: read-out: Ratio CC50/EC50
[4] = Aqueous solubility of the compound at pH 7.4 by HPLC/UV analysis; assay type: physicochemical; conditions: buffer
[5] = Aqueous solubility of the compound at pH 2 by HPLC/UV analysis; assay type: physicochemical; conditions: buffer
Liver microsomes [6] = assay: Half life in human liver microsomes at 1 uM; assay type: ADME, Microsome
How it was run: (§1)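 1 μM compound (diluted from DMSO stock via ACN) at 37 °C in 0.1 M potassium phosphate pH 7.4 with 0.1 mg/mL human liver microsomes and 5 mM MgCl2. NADPH (1.0 mM final) started the reaction.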

Liver microsomes [7] = assay: Clearance in human liver microsomes at 1 uM; assay type: ADME, Microsome; how it was run: as §1
Liver microsomes [8] = assay: Half life in rat liver microsomes at 1 uM; assay type: ADME, Microsome
How it was run: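 Rat liver microsome incubation of 1 μM compound at 37 °C in 0.1 M potassium phosphate pH 7.4 with 5 mM MgCl2. NADPH (1.0 mM final) started the reaction, with ice-cold ACN quench at 0–60 min, in duplicate. […] Means of at least two experiments.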

[9] = test system: Human immunodeficiency virus 1; assay: Antiviral activity against Human immunodeficiency virus 1 harboring reverse transcriptase E138K mutant; assay type: functional, organism-based
[10] = test system: Human immunodeficiency virus 1; assay: Antiviral activity against multi-reverse transcriptase-resistant Human immunodeficiency virus 1; assay type: functional, organism-based
[11] = test system: Human immunodeficiency virus 1; assay: Antiviral activity against Human immunodeficiency virus 1 harboring reverse transcriptase K101E mutant; assay type: functional, organism-based
How it was run: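 EC50 against the resistant strain (RTMDR1, K101E or E138K), from experiments run at least in triplicate and reported as mean ± SD.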

COC(=O)c1cc(N)c(Nc2ccc(C#N)cc2)cc1Oc1c(C)cc(/C=C/C#N)cc1C
EC50 [1]: 2.74 nM
CC50 [2]: > 22800 nM
selectivity ratio [3]: > 8460
solubility [4]: 1.3 µg/mL (≈ 2.96 µM)
solubility [5]: 1.75 µg/mL (≈ 3.99 µM)

CNC(=O)c1cc(N)c(Nc2ccc(C#N)cc2)cc1Oc1c(C)cc(/C=C/C#N)cc1C
EC50 [1]: 5.72 nM
CC50 [2]: > 9200 nM
selectivity ratio [3]: > 1610
solubility [4]: 1.32 µg/mL (≈ 3.02 µM)
solubility [5]: 8.63 µg/mL (≈ 19.7 µM)

Cc1cc(/C=C/C#N)cc(C)c1Nc1ccnc(Nc2ccc(C#N)cc2)n1 [RILPIVIRINE]
CC50 [2]: 19400 nM
t1/2 (Liver microsomes [6]): 0.567 h
CLH (Liver microsomes [7]): 200 µL/min/mg
t1/2 (Liver microsomes [8]): 2 h

Cc1cc(/C=C/C#N)cc(C)c1Oc1cc(Nc2ccc(C#N)cc2)c(N)cc1C(=O)O
EC50 [1]: 230 nM
CC50 [2]: 14900 nM
selectivity ratio [3]: 65
solubility [4]: 117 µg/mL (≈ 276 µM)
solubility [5]: 4.4 µg/mL (≈ 10.4 µM)

Cc1cc(/C=C/C#N)cc(C)c1Oc1cc(Nc2ccc(C#N)cc2)c(N)cc1[N+](=O)[O-]
EC50 [9]: 11.3 nM
t1/2 (Liver microsomes [6]): 0.783 h
CLH (Liver microsomes [7]): 150 µL/min/mg
t1/2 (Liver microsomes [8]): 2.32 h

Cc1cc(/C=C/C#N)cc(C)c1Oc1cc(Nc2ccc(C#N)cc2)c(N)cc1CO
EC50 [1]: 0.53 nM
CC50 [2]: 16300 nM
selectivity ratio [3]: 30800
solubility [4]: 3.23 µg/mL (≈ 7.87 µM)
solubility [5]: 21 µg/mL (≈ 51.2 µM)
EC50 [10]: 0.36 nM
EC50 [11]: 3.4 nM
EC50 [9]: 3.9 nM
t1/2 (Liver microsomes [6]): 0.5 h
CLH (Liver microsomes [7]): 230 µL/min/mg
t1/2 (Liver microsomes [8]): 1.4 h

Cc1cc(/C=C/C#N)cc(C)c1Oc1cc(Nc2ccc(C#N)cc2)c(N)cc1C(N)=O
EC50 [1]: 0.87 nM
CC50 [2]: > 23600 nM
selectivity ratio [3]: > 27100
solubility [4]: 0.63 µg/mL (≈ 1.49 µM)
solubility [5]: 2.1 µg/mL (≈ 4.96 µM)
EC50 [10]: 0.31 nM
EC50 [11]: 8.8 nM
EC50 [9]: 9 nM
t1/2 (Liver microsomes [6]): 0.583 h
CLH (Liver microsomes [7]): 200 µL/min/mg
t1/2 (Liver microsomes [8]): 2.03 h
